# Measurements published in the RNAGym collection of RNA variant scans (doi:10.1002/anie.201605470).
# B1: Osa-1-4 twister ribozyme (parent)
# chain: CCGCCUAACACUGCCAAUGCCGGUCCCAAGCCCGGAUAAAAGUGGAGGGGGCGG
# Variants of: B1
# Assay: self-cleavage, relative activity (ratio to wild type); higher = more cleavage; co-transcriptional
# In short: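 A DNA template for a 54-nucleotide Oryza sativa twister ribozyme was synthesised with 97 % wild-type base and 1 % of each other base at the 48 positions downstream of the cleavage site. It was transcribed in vitro for 2 h at 37 °C, allowing co-transcriptional self-cleavage, then reverse-transcribed with a template-switching oligonucleotide, PCR-amplified and deep-sequenced. Cleavage status was scored from reads with or without upstream sequence. Relative activity is fraction cleaved normalised to wild type.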
row,Variant,self-cleavage
1,C31U G51C,0.06
2,C31U G51A,0.29
3,C31U G51U,0.13
4,C31A G34U,0.04
5,C31A G34A,0.05
6,C31A G34C,0.04
7,C31G G19U,0.05
8,C31G G19C,0.02
9,C31G G19A,0.08
10,C32G G44U,0.08
11,C32G G44A,0.11
12,C32G G44C,0.07
13,C31A G22C,0.02
14,C31A G22U,0.04
15,C31A G22A,0.04
16,C32A G35A,0.06
17,C32A G35C,0.05
18,C32A G35U,0.07
19,C31U C32U,0.09
20,C31U C32G,0.08
21,C31U C32A,0.05
22,C31G U12C,0.06
23,C31G U12G,0.05
24,C31G U12A,0.08

row,Variant,self-cleavage
1,C31G C9A,0.03
2,C31G C9U,0.06
3,C31G C9G,0.23
4,C31A U18C,0.04
5,C31A U18A,0.04
6,C31A U18G,0.05
7,C31A G42A,0.03
8,C31A G42U,0.01
9,C31A G42C,0.02
10,C31G G49A,0.05
11,C31G G49U,0.03
12,C31G G49C,0.03
13,C31A G19U,0.02
14,C32A,0.15
15,C32G,0.18
16,C31U G30C,0.03
17,C31U G30U,0.03
18,C31U G30A,0.03
19,C32A G47A,0.04
20,C32A G47C,0.03
21,C32A G47U,0.04
22,C31G U18G,0.15
23,C31G U18A,0.1
24,C31G U18C,0.13

row,Variant,self-cleavage
1,C32A G54A,0.11
2,C32A G54U,0.18
3,C32A G54C,0.06
4,C31U G35A,0.87
5,C31U G35U,0.85
6,C31U G35C,0.14
7,C32A C9G,0.06
8,C32A C9U,0.05
9,C32A C9A,0.05
10,C31A G23U,0.02
11,C31A G23C,0.02
12,C31A G23A,0.03
13,C32A G49C,0.03
14,C32A G49A,0.04
15,C32A G49U,0.04
16,C31G C52A,0.1
17,C31G C52G,0.15
18,C31G C52U,0.12
19,C31G G42A,0.1
20,C31G G42U,0.02
21,C31G G42C,0.05
22,C32G G22A,0.1
23,C32G G22U,0.07
24,C32G G22C,0.04

row,Variant,self-cleavage
1,C31A U43A,0.03
2,C31A U43C,0.03
3,C31A U43G,0.04
4,C31U C33U,0.31
5,C31U C33G,0.06
6,C31U C33A,0.08
7,C31U G47A,0.05
8,C31U G47U,0.05
9,C31U G47C,0.03
10,C31G G35C,0.04
11,C31G G35U,0.12
12,C31G G35A,0.15
13,C31A G44A,0.04
14,C31A G44C,0.03
15,C31A G44U,0.03
16,C31G U37G,0.14
17,C31G U37C,0.09
18,C31G U37A,0.12
19,C32G C52G,0.16
20,C32G C52A,0.12
21,C32G C52U,0.2
22,C31U C52A,0.57
23,C31U C52U,0.96
24,C31U C52G,0.75

row,Variant,self-cleavage
1,C32A G30A,0.02
2,C32A G30U,0.02
3,C32A G30C,0.03
4,C32G G42A,0.09
5,C32G G42C,0.08
6,C32G G42U,0.04
7,C32A G44C,0.07
8,C32A G44A,0.06
9,C32A G44U,0.08
10,C31G G54A,0.1
11,C31G G54C,0.07
12,C31G G54U,0.19
13,C32A G34U,0.05
14,C32A G34C,0.08
15,C32A G34A,0.06
16,C31A U12C,0.02
17,C31A U12A,0.04
18,C31A U12G,0.04
19,C31A G49U,0.02
20,C31A G49C,0.01
21,C31A G49A,0.02
22,C31U G48A,0.05
23,C31U G48C,0.05
24,C31U G48U,0.04

row,Variant,self-cleavage
1,C31U G53A,0.19
2,C31U G53U,0.08
3,C31U G53C,0.05
4,C31A U37G,0.05
5,C31A U37C,0.04
6,C31A U37A,0.03
7,C31G C33G,0.03
8,C31G C33U,0.06
9,C31G C33A,0.04
10,C31U G23C,0.04
11,C31U G23U,0.04
12,C31U G23A,0.07
13,C32G G19A,0.12
14,C32G G19C,0.03
15,C32G G19U,0.07
16,C32A G19C,0.02
17,C32A G19U,0.04
18,C32A G19A,0.07
19,C32A G42U,0.02
20,C32A G42A,0.06
21,C32A G42C,0.06
22,C31U C9U,0.32
23,C31U C9A,0.11
24,C31U C9G,0.16

row,Variant,self-cleavage
1,C31G G51U,0.05
2,C31G G51A,0.08
3,C31G G51C,0.04
4,C31U U24A,0.02
5,C31U U24C,0.05
6,C31U U24G,0.03
7,C32A U18G,0.19
8,C32A U18C,0.07
9,C32A U18A,0.11
10,C31G U43G,0.09
11,C31G U43C,0.06
12,C31G U43A,0.1
13,C32A C52U,0.18
14,C32A C52G,0.1
15,C32A C52A,0.1
16,C31G G50U,0.06
17,C31G G50C,0.07
18,C31G G50A,0.11
19,C32A G22C,0.03
20,C32A G22U,0.06
21,C32A G22A,0.08
22,C31G G48A,0.03
23,C31G G48C,0.03
